Experimental findings from ChEMBL document CHEMBL1795275, “Substituted benzoxazinones as potent positive allosteric AMPA receptor modulators: part II” (Bioorg Med Chem Lett, 2011) are described below.

For orientation: Ki means the dissociation constant of the complex between target and ligand, obtained from inhibition or displacement. A lower Ki goes with tighter binding.

For assay [1], the species on record is Rattus norvegicus. Briefly: Positive allosteric modulation of AMPA receptor in rat embryonic hippocampal neurons assessed as concentration required to double glutamate-induced steady-state current by patch clamp electrophysiology assay. Conditions: Hippocampus.
Assay [2] is filed under the species Rattus norvegicus. Put plainly: Positive allosteric modulation of AMPA receptor in rat hippocampal slices assessed as increase of fEPSP-induced current amplitude at 0.3 uM. Type of assay: tissue-based. Conditions: Hippocampus. The method, boiled down:
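Field recordings in in vitro hippocampal slices. Result is the percent rise in fEPSP amplitude, measured at the stated compound concentration.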

Assay [3] can be described thus: Displacement of [3H]-AMPAKINE from AMPA receptor in rat forebrain cell membranes. Details: species or system Membrane. In general terms: Loss of bound radioactivity is the signal in a displacement assay; it reports binding, not function.
For assay [4], the species on record is Rattus norvegicus. Put plainly: Ratio of compound to CX614 for AMPA receptor in rat embryonic hippocampal neurons assessed as concentration required to double glutamate-induced steady-state current. Conditions: Hippocampus.

Molecules are shown by their SMILES.

With `O=C1c2cc3c(cc2OCN1CCn1cnc([N+](=O)[O-])c1)C(=O)N1CCCC1O3` (centres undefined), the CD in the assay filed under Rattus norvegicus [1] was determined as 0.0007 µM. In addition, the Activity in the assay filed under Rattus norvegicus [2] was 19%. Further, the Ki in assay [3] was 60 nM. In addition, in the assay filed under Rattus norvegicus [4], the Ratio came out at 3000.
